Reference: publication PMC5812400 (ESMO Open, 2018)

Tested on: adult patients with advanced non-haematological malignancies
Assay: Safety and tolerability
Assay type: in vivo, human
Summary of the method: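 Patients on milled oral capsules, fasted, in 28-day cycles. AEs and SAEs recorded from first dose through 30 days after last dose. Graded by NCI CTCAE v4.03 and coded to MedDRA v19.0. Relatedness to study drug judged by investigator.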

CC(C)n1nc(-c2ccc3oc(N)nc3c2)c2c(N)ncnc21 [TAK-228, Sapanisertib]
AE resulting in TAK-228 discontinuation (QD 3 mg (n=11)): 0 n (%) | Drug-related AE (QD 3 mg (n=11)): 10 (91) n (%) | Drug-related AE: Abdominal pain (QD 3 mg (n=11)): 2 (18) n (%) | Drug-related AE: Decreased appetite (QD 3 mg (n=11)): 3 (27) n (%) | Drug-related AE: Diarrhoea (QD 3 mg (n=11)): 2 (18) n (%) | Drug-related AE: Fatigue (QD 3 mg (n=11)): 6 (55) n (%) | Drug-related AE: Hyperglycaemia (QD 3 mg (n=11)): 2 (18) n (%) | Drug-related AE: Nausea (QD 3 mg (n=11)): 4 (36) n (%) | Drug-related AE: Pruritus (QD 3 mg (n=11)): 4 (36) n (%) | Drug-related AE: Rash (QD 3 mg (n=11)): 1 (9) n (%) | Drug-related AE: Rash (maculopapular) (QD 3 mg (n=11)): 4 (36) n (%) | Drug-related AE: Stomatitis (QD 3 mg (n=11)): 1 (9) n (%) | Drug-related AE: Vomiting (QD 3 mg (n=11)): 1 (9) n (%) | Drug-related SAE (QD 3 mg (n=11)): 0 n (%) | Drug-related grade ≥3 AE (QD 3 mg (n=11)): 5 (46) n (%) | Grade ≥3 AE (QD 3 mg (n=11)): 6 (55) n (%) | Grade ≥3 AE: Abdominal pain (QD 3 mg (n=11)): 1 (9) n (%) | Grade ≥3 AE: Anaemia (QD 3 mg (n=11)): 0 n (%) | Grade ≥3 AE: Blood phosphorus decreased (QD 3 mg (n=11)): 1 (9) n (%) | Grade ≥3 AE: Diarrhoea (QD 3 mg (n=11)): 1 (9) n (%) | Grade ≥3 AE: Fatigue (QD 3 mg (n=11)): 0 n (%) | Grade ≥3 AE: Hyperglycaemia (QD 3 mg (n=11)): 1 (9) n (%) | Grade ≥3 AE: Hyponatraemia (QD 3 mg (n=11)): 1 (9) n (%) | Grade ≥3 AE: Rash macular (QD 3 mg (n=11)): 1 (9) n (%) | On-study deaths (QD 3 mg (n=11)): 0 n (%) | SAE (QD 3 mg (n=11)): 3 (27) n (%) | AE resulting in TAK-228 discontinuation (QD 4 mg (n=6)): 1 (17) n (%) | Drug-related AE (QD 4 mg (n=6)): 6 (100) n (%) | Drug-related AE: Abdominal pain (QD 4 mg (n=6)): 1 (17) n (%) | Drug-related AE: Decreased appetite (QD 4 mg (n=6)): 2 (33) n (%) | Drug-related AE: Diarrhoea (QD 4 mg (n=6)): 3 (50) n (%) | Drug-related AE: Fatigue (QD 4 mg (n=6)): 4 (67) n (%) | Drug-related AE: Hyperglycaemia (QD 4 mg (n=6)): 1 (17) n (%) | Drug-related AE: Nausea (QD 4 mg (n=6)): 1 (17) n (%) | Drug-related AE: Pruritus (QD 4 mg (n=6)): 3 (50) n (%) | Drug-related AE: Rash (QD 4 mg (n=6)): 2 (33) n (%) | Drug-related AE: Rash (maculopapular) (QD 4 mg (n=6)): 0 n (%) | Drug-related AE: Stomatitis (QD 4 mg (n=6)): 2 (33) n (%) | Drug-related AE: Vomiting (QD 4 mg (n=6)): 1 (17) n (%) | Drug-related SAE (QD 4 mg (n=6)): 0 n (%) | Drug-related grade ≥3 AE (QD 4 mg (n=6)): 5 (83) n (%) | Grade ≥3 AE (QD 4 mg (n=6)): 6 (100) n (%) | Grade ≥3 AE: Abdominal pain (QD 4 mg (n=6)): 0 n (%) | Grade ≥3 AE: Anaemia (QD 4 mg (n=6)): 0 n (%) | Grade ≥3 AE: Blood phosphorus decreased (QD 4 mg (n=6)): 0 n (%) | Grade ≥3 AE: Diarrhoea (QD 4 mg (n=6)): 0 n (%) | Grade ≥3 AE: Fatigue (QD 4 mg (n=6)): 2 (33) n (%) | Grade ≥3 AE: Hyperglycaemia (QD 4 mg (n=6)): 1 (17) n (%) | Grade ≥3 AE: Hyponatraemia (QD 4 mg (n=6)): 1 (17) n (%) | Grade ≥3 AE: Rash macular (QD 4 mg (n=6)): 1 (17) n (%) | On-study deaths (QD 4 mg (n=6)): 1 (17) n (%) | SAE (QD 4 mg (n=6)): 2 (33) n (%) | AE resulting in TAK-228 discontinuation (QD Total (n=17)): 1 (6) n (%) | Drug-related AE (QD Total (n=17)): 16 (94) n (%) | Drug-related AE: Abdominal pain (QD Total (n=17)): 3 (18) n (%) | Drug-related AE: Decreased appetite (QD Total (n=17)): 5 (29) n (%) | Drug-related AE: Diarrhoea (QD Total (n=17)): 5 (29) n (%) | Drug-related AE: Fatigue (QD Total (n=17)): 10 (59) n (%) | Drug-related AE: Hyperglycaemia (QD Total (n=17)): 3 (18) n (%) | Drug-related AE: Nausea (QD Total (n=17)): 5 (29) n (%) | Drug-related AE: Pruritus (QD Total (n=17)): 7 (41) n (%) | Drug-related AE: Rash (QD Total (n=17)): 3 (18) n (%) | Drug-related AE: Rash (maculopapular) (QD Total (n=17)): 4 (24) n (%) | Drug-related AE: Stomatitis (QD Total (n=17)): 3 (18) n (%) | Drug-related AE: Vomiting (QD Total (n=17)): 2 (12) n (%) | Drug-related SAE (QD Total (n=17)): 0 n (%) | Drug-related grade ≥3 AE (QD Total (n=17)): 10 (59) n (%) | Grade ≥3 AE (QD Total (n=17)): 12 (71) n (%) | Grade ≥3 AE: Abdominal pain (QD Total (n=17)): 1 (6) n (%) | Grade ≥3 AE: Anaemia (QD Total (n=17)): 0 n (%) | Grade ≥3 AE: Blood phosphorus decreased (QD Total (n=17)): 1 (6) n (%) | Grade ≥3 AE: Diarrhoea (QD Total (n=17)): 1 (6) n (%) | Grade ≥3 AE: Fatigue (QD Total (n=17)): 2 (12) n (%) | Grade ≥3 AE: Hyperglycaemia (QD Total (n=17)): 2 (12) n (%) | Grade ≥3 AE: Hyponatraemia (QD Total (n=17)): 2 (12) n (%) | Grade ≥3 AE: Rash macular (QD Total (n=17)): 2 (12) n (%) | On-study deaths (QD Total (n=17)): 1 (6) n (%) | SAE (QD Total (n=17)): 5 (29) n (%) | Asthaenic conditions, patients (QD arm): 59% | Drug-related AE of any grade: decreased appetite (QD arm): 29% | Drug-related AE of any grade: diarrhoea (QD arm): 29% | Drug-related AE of any grade: fatigue (QD arm): 59% | Drug-related AE of any grade: nausea (QD arm): 29% | Drug-related AE of any grade: pruritus (QD arm): 41% | Grade ≥3 AE: Fatigue (QD arm): 12% | Grade ≥3 AE: Hyperglycaemia (QD arm): 12% | Grade ≥3 AE: Hyponatraemia (QD arm): 12% | Grade ≥3 AE: macular rash (QD arm): 12% | SAEs, patients (QD arm): 29% | Incidence of grade ≥3 drug-related AEs (QD milled TAK-228): 59% | AE resulting in TAK-228 discontinuation (QW 20 mg (n=7)): 0 n (%) | Drug-related AE (QW 20 mg (n=7)): 5 (71) n (%) | Drug-related AE: Asthaenia (QW 20 mg (n=7)): 1 (14) n (%) | Drug-related AE: Decreased appetite (QW 20 mg (n=7)): 1 (14) n (%) | Drug-related AE: Dehydration (QW 20 mg (n=7)): 1 (14) n (%) | Drug-related AE: Diarrhoea (QW 20 mg (n=7)): 4 (57) n (%)
